Data set [1] concerns MCF7. The data set is described as follows: Cytotoxicity against human MCF7 cells assessed as reduction in cell viability measured after 48 hrs by CCK-8 assay. In kind it is functional, cell-based. As to conditions: MCF7, 48 h. The method in brief: (§1)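 CCK-8 viability: cells grown in RPMI-1640 with 10% FBS, 1×10^4 per well, attached 24 h, then medium replaced with fresh medium containing a range of compound concentrations for 48 h at 37 °C, 5% CO2. CCK-8 added 3 h, absorbance 450 nm; vehicle control set as 100%. IC50 by nonlinear regression, mean ± SD, at least two experiments in triplicate.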

Data set [2] relates to PC-3. Briefly: Cytotoxicity against human PC-3 cells assessed as reduction in cell viability measured after 48 hrs by CCK-8 assay. In kind it is functional, cell-based. Conditions: PC-3, 48 h. The method in brief:
as §1

The nature of data set [3]: Cytotoxicity against human MCF-10A cells assessed as reduction in cell viability measured after 48 hrs by CCK-8 assay. In kind it is toxicity, cell-based. The method in brief: as §1
For orientation: Formazan colour is commonly taken as a measure of viable cells.

Data set [4] relates to PC-3. Briefly: Induction of nitric oxide production in human PC-3 cells assessed as nitrite level at 100 uM measured after 12 to 48 hrs by Griess assay. Conditions: time 12-48 hrs. In kind it is functional. An outline of the steps: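 PC3 cells were seeded at 1×10^4 per well and grown 24 h, then moved to serum-free RPMI with 100 μM compound for 12, 24 or 48 h at 37 °C. Supernatant was mixed with 1% sulfanilamide in 2.5% H3PO4 (10 min, dark), then 0.1% NED (10 min, 37 °C), and A540 was read. Nitrite was calculated from a NaNO2 curve (0–100 μM). Controls were DMSO and SNP 100 μM. Data from ≥3 independent experiments in triplicate, mean ± SD.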
(In general: Nitrite, measured by Griess reagent, commonly stands in for NO production.)

Data set [5] is described as follows: Selectivity index, ratio of IC50 for cytotoxicity against human MCF-10A cells to IC50 for cytotoxicity against human MCF7 cells. In kind it is toxicity, cell-based. As to conditions: MCF-10A cells versus MCF7 cells, read-out: Ratio IC50. An outline of the steps: (§2)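 CCK-8 was added for 3 h and A450 read, with vehicle set as 100% viability. IC50 was fitted by nonlinear regression from ≥2 experiments in triplicate. SI = normal-cell IC50 divided by the matched cancer-cell IC50.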

A short description of data set [6]: Cytotoxicity against human PNT2 cells assessed as reduction in cell viability measured after 48 hrs by CCK-8 assay. In kind it is toxicity, cell-based. An outline of the steps: as §1
For data set [7], the system named is OVCAR-3. The data set is described as follows: Cytotoxicity against human OVCAR-3 cells assessed as reduction in cell viability measured after 48 hrs by CCK-8 assay. In kind it is functional, cell-based. Conditions: OVCAR-3, 48 h. An outline of the steps:
as §1

Data set [8] can be described thus: Selectivity index, ratio of IC50 for cytotoxicity against human PNT2 cells to IC50 for cytotoxicity against human PC-3 cells. In kind it is toxicity, cell-based. As to conditions: PNT2 cells versus PC-3 cells, read-out: Ratio IC50. An outline of the steps:
as §2

Data set [9] deals with PC-3. The data set is described as follows: Cytotoxicity against human PC-3 cells assessed as reduction in cell viability at 0.24 uM measured after 24 hrs by SRB assay. In kind it is functional, cell-based. An outline of the steps: (§3)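 SRB assay: PC3 seeded 1×10^4 per well, after 24 h exposed 24 h at 37 °C, 5% CO2 with or without 1 mM N-acetyl-L-cysteine; vehicle 0.1% DMSO. Fixed with 15% TCA at 4 °C for 1 h, dried, stained 0.4% sulforhodamine B, dye solubilized in 10 mM Tris, absorbance 540 nm; ANOVA/Tukey.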
In general terms: Sulforhodamine B stains cellular protein and so reports cell mass.

In data set [10] the test system is PC-3. The data set is described as follows: Cytotoxicity against human PC-3 cells assessed as reduction in cell viability at 0.24 uM measured after 24 hrs in presence of antioxidant N-acetyl-L-cysteine by SRB assay. In kind it is functional, cell-based. An outline of the steps:
as §3

Data set [11] deals with PC-3. Briefly: Cytotoxicity against human PC-3 cells assessed as reduction in cell viability at 0.05 uM measured after 24 hrs in presence of antioxidant N-acetyl-L-cysteine by SRB assay. In kind it is functional, cell-based. An outline of the steps:
as §3

In data set [12] the test system is PC-3. The data set is described as follows: Cytotoxicity against human PC-3 cells assessed as reduction in cell viability at 0.05 uM measured after 24 hrs by SRB assay. In kind it is functional, cell-based. The method in brief: as §3

Structures are written as SMILES. pIC50: −log10 of the molar value. Activity calls are given as the source filed them. The rule behind the calls is not given here.

What is called pIC50 is the negative decadic logarithm of the IC50, by convention in mol/L. A word on the IC50: it is the point on the concentration scale where inhibition reaches its midpoint. For the molecule `O=S(=O)(c1ccccc1)c1c(OCCCCCCO)no[n+]1[O-]`, the values for the pIC50 in data set [1], in data set [2] and in [7] were 5.70, 5.42 and 5.66, respectively. Further, the figures for the 50% inhibitory concentration (IC50) at 48 h in data set [3] and in data set [6] were 1.7 µM and 12.9 µM, respectively. Further, in [4], the Activity was 3.2 µM. In addition, the selectivity ratio is 0.9 in data set [5] and 3.4 in data set [8].

Consider `O=S(=O)(c1ccccc1)c1c(OCCCO)no[n+]1[O-]`, for which the pIC50 in data set [1] was 5.68; in data set [2], 5.14; in [7], 5.48. The outcome in data set [9] was Active. Besides, the IC50 at 48 h in data set [3] came out at 1.8 µM; in [6], 1.9 µM. The Activity in data set [4] turned out to be 3.2 µM. Also, the outcome in data set [10] was inactive. The values for the selectivity ratio in data set [5] and in data set [8] were 0.9 and 0.3, respectively.

As to `O=S(=O)(c1ccccc1)c1c(OCCCCCCCCCCCCO)no[n+]1[O-]`, the pIC50 in data set [1] was 5.37; in data set [2] it was 6.89; in data set [7], 7.40. The IC50 at 48 h stood at 14.8 µM in data set [3] and 17.6 µM in data set [6]. The result in [11] was inactive. Also, the Activity in data set [4] was determined as 3.2 µM. Moreover, in data set [12], the result was Active. Further, the selectivity ratio was determined as 3.4 in data set [5] and 137 in data set [8].

In the case of `COc1cc(/C=C/C(=O)N2CCC=CC2=O)cc(OC)c1OC` [PIPLARTINE], the results for the pIC50 in data set [1], in [2] and in [7] were 5.27, 5.25 and 5.46, respectively. In addition, the IC50 at 48 h in data set [3] turned out to be 5.3 µM; in [6], 8.5 µM. The selectivity ratio in data set [5] was found to be 1; in [8] it was 1.5.

As to `COc1cc(/C=C/C(=O)N2CCC=CC2=O)cc(OC)c1OCCCCCCOc1no[n+]([O-])c1S(=O)(=O)c1ccccc1`, the pIC50 is 5.96 in data set [1], 6.89 in data set [2] and 6.52 in [7]. For the same molecule, the values for the IC50 at 48 h in [3] and in [6] were 3.6 µM and 3.3 µM, respectively. Moreover, the Activity in [4] is 23.5 µM. Further, the results for the selectivity ratio in data set [5] and in [8] were 3.1 and 26.2, respectively.

For the origin of these results see ChEMBL document CHEMBL6134784, “Furoxan-piplartine hybrids as effective NO donors and ROS inducers in PC3 cancer cells: design, synthesis, and biological evaluation” (RSC Med Chem, 2024).
